The values that follow come from the EternaBench riboswitch data.

This series concerns MS2 coat protein. As to the kind of experiment: apparent Kd, MS2 coat protein; higher = weaker binding; RNA-MaP array; FMN 200 µM where present. Summed up: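 The apparent Kd is the median of filtered binding-curve fits, one per cluster, to green signal normalised to red-channel RNA signal and control-cluster median Fmax. The clusters were on Illumina sequencing chips, and stalled E. coli RNA polymerase had transcribed the designs on them. Titration used SNAP-549-labelled MS2 coat protein from 0.7 or 1.5 nM, doubling to 3 µM, without and then with constant ligand, in 100 mM Tris-HCl pH 7.5, 80 mM KCl, 4 mM MgCl2, BSA, DTT, yeast tRNA and Tween-20.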

Where [1] appears, read: designed as: OFF switch for flavin mononucleotide, no ligand.
The mark [2] stands for this setting: ligand present: flavin mononucleotide, designed as: OFF switch for flavin mononucleotide.
[3] abbreviates: designed as: ON switch for flavin mononucleotide, no ligand.
Setting [4] is: ligand present: flavin mononucleotide, designed as: ON switch for flavin mononucleotide.

Take “CAGCACGGAAACAAAGUCUUCGGACAUGAGGAUCACCCAUGUAAGGAUAUGCCUACUAAAAGUAGGCAGAAGGUACGCGUGCUG”: the “apparent Kd” value was 18.9 nM under setting [1] and 50.9 nM under setting [2].

As for “UGUCGGAGCAGAGGAUAUUACAUGAGGAUCACCCAUGUAUGAACCAAUAGCUGGAAACAGGAAUGUAAGAAGGCUGCUCCGACA”, the “apparent Kd” value is, setting by setting: under setting [1], 6.17 nM; under setting [2], 30.1 nM.

As for “GGAUGACAAAGUCAUCCUAUUCGAACAUGAGGAUCACCCAUGUAGGAUAUGCUACAGAAACUGUAGCAGAAGGACAUGUGCUUU”, the “apparent Kd” value was found to be 34.1 nM under setting [1] and 151 nM under setting [2].

Consider “GUCGGAAACGACAAAAGUAGCAUAGGAGAAGGUUCAUUAAACAUGAGGAUCACCCAUGUAAUUGGAAAGGAUAUCCUAUGCUAC”, for which the “apparent Kd” value was determined as 5.04 nM under setting [3] and 5.06 nM under setting [4].

Turning to “UCUCGACAUGAGGAUCACCCAUGUCAGGAUAUUGUAUUGGAGGUUUUUUACCUUAUGGCAAGAAGGGAUGUGUG”, the “apparent Kd” value reads like this: under setting [1], 20.6 nM; under setting [2], 21.6 nM.

As to “UUAUUAUAUGUAGGAUAUGCAUAUUAUUAUUAUGCAGAAGGACAUGAGGAUCACCCAUGUAUAUUAUUAUUGUAUAUUAUAUAU”, the “apparent Kd” value reads like this: under setting [1], 28.4 nM; under setting [2], 46.1 nM.

On to “CCGUUGGGCUAGAAGGCUCCGGGAGAGCCGCGGAGAGGAUAUAGCACAUGAGGAUCACCCAUGUGGUAUGACCUUAUGUAAUCA”, for which the “apparent Kd” value reads like this: under setting [1], 33.7 nM; under setting [2], 62.9 nM.

As to “GUGGUCAGACAUGAGGAUCACCCAUGUGGAAUAAAUAACACACAGGAUAUCCAAUAUAAAAUAUAGGAGAAGGGUGGAUUGGUG”, the “apparent Kd” value is 253 nM under setting [3] and 181 nM under setting [4].

As to “UCGGUUACAUGAGGAUCACCCAUGUCUCGGGCCCUAUUUAGCAGAAGGCCAGCUGGGCUACGGAUGGAGGAUAUGCUUAUGGCC”, the “apparent Kd” value was determined as 147 nM under setting [3] and 36.5 nM under setting [4].

With “AAUUCACAUGAGGAUCACCCAUGUAUUGCGAGCGCGAUUACGUAGGAUAUCCAUCAAAACAGAUAGGAGAAGGGCGUACUAUCU”, the “apparent Kd” value by setting is: under setting [3], 253 nM; under setting [4], 185 nM.

On to “AUAAUGUGAGGAUAUCAGUCGACUAGCUGCGGCUAGUCGACUGAGAAGGCACAUGAGGAUCACCCAUGUGUUUC”, for which the “apparent Kd” value was determined as 17.9 nM under setting [1] and 40.8 nM under setting [2].

“AGUCCACAUGAGGAUCACCCAUGUCAGGAUAUCUGCUGGAAGAGGGCAGAAAGCCAGGAGAGAAGGGACCUGGG”: the “apparent Kd” value under setting [1] was 37.9 nM and the “apparent Kd” value under setting [2] came to 74.5 nM.

As for “GGUGUGUUAGGAUAUCGCGGCGGCGGCGUUUGUUGUUGUUGUGAGAAGGGACAUGAGGAUCACCCAUGUGCGCC”, the “apparent Kd” value by setting is: under setting [1], 24.4 nM; under setting [2], 27.2 nM.

As to “GAAUAAUUGAUCCAUUUUUAAAACAUGAGGAUCACCCAUGUGCAGGAUAUCGAUAGUUUUAAAUUCGAGAAGGGCAAGAACUGU”, the “apparent Kd” value runs as follows: under setting [1], 128 nM; under setting [2], 173 nM.

As for “UUAUUUAUGCAAGGAUAUCAUUAAUUUUUACGUCCUACAUGAGGAUCACCCAUGUUUAGUUUAUUUGAGAAGGUGCAUUGUCUG”, the “apparent Kd” value under setting [3] worked out at 38.4 nM and the “apparent Kd” value under setting [4] was determined as 27.6 nM.

On to “GGACGUCAGAUUAACAUGAGGAUCACCCAUGUCUUUUGACAUGAGGAUAUCCAUCCUAAUUGGAUGGAGAAGGCAUGGACGUCC”, for which the “apparent Kd” value reads like this: under setting [3], 975 nM; under setting [4], 189 nM.

Take “AGGGUGGGCUCAGGAUAUCAGGGAGAGAUGUGGACAUGAGGAUCACCCAUGUACCAGUGUUGUCAUGAGAAGGGAGAUACUGUA”: the “apparent Kd” value by setting is: under setting [3], 52.7 nM; under setting [4], 28 nM.

“GUAGCAAUCGGAGGAUAUUCAUUAAACAUGAGGAUCACCCAUGUAAAUUUGGGAGAAGGCCGAUUGCUACAAGAGCGAAAGCUC”: the “apparent Kd” value under setting [3] was 22.9 nM and the “apparent Kd” value under setting [4] is 6.1 nM.

Regarding “GUUAAACAUGAGGAUCACCCAUGUAAGGAUAUGCUGCGGUCGCGCUGACGUGACUGCAGCAGAAGGUACAAUUG”, the “apparent Kd” value under setting [1] was found to be 100 nM and the “apparent Kd” value under setting [2] was found to be 77.4 nM.

As to “GGUUGUCAUCGUCGUCCUUUCGGUACAUGAGGAUCACCCAUGUAGGAUAUGCUGCAUUCGAUGUGGCAGAAGGGCAUGUGUGUU”, the “apparent Kd” value is, setting by setting: under setting [1], 25.5 nM; under setting [2], 71.5 nM.

With “UCGUGAAGGACAGGAUAUGGACAUGAGGAUCACCCAUGUACAUGGGAAUAUAUACUGAAUUUAUACUAGAAGGGUUACAUAAAU”, the “apparent Kd” value runs as follows: under setting [1], 27.4 nM; under setting [2], 16.7 nM.

For the sequence “GACUUGCUGUCAGGAUAUAACCGUCCUACACGGUUAGAAGGGACAUGAGGAUCACCCAUGUGCCAGAGCGCACGAAUUUUUUAC”, the “apparent Kd” value under setting [1] came to 10.8 nM and the “apparent Kd” value under setting [2] came out at 50.9 nM.

“UGUCAAAAUGAAGGAUAUCUAAGCAUAAACCAUAGAGAAGGUCAAUAGUACAUGAGGAUCACCCAUGUUAGAAUAGAUGGGUUA”: the “apparent Kd” value under setting [1] is 99.9 nM and the “apparent Kd” value under setting [2] amounted to 155 nM.

For “UCAUAAGAACAAGGAUAUCAAUAAAAUAUAAAUGCUACAUGAGGAUCACCCAUGUUUUAGCAUGGUGAGAAGGUGUAUUUACGG”, the “apparent Kd” value was determined as 67.8 nM under setting [3] and 42.5 nM under setting [4].

As to “UAGAUGGGAGGAUAUACGUAGAUGCAGAUUCGUGUGGUGCUACAUGAGGAUCACCCAUGUAGAAGGCCCGUCUU”, the “apparent Kd” value was determined as 17 nM under setting [1] and 98.1 nM under setting [2].

For the sequence “GCCAUCGUAUGAGGAUAUGGCACCGAAACGGUGCCAGAAGGCAUGUCAAUAGACAUGAGGAUCACCCAUGUAUUAUCGAUGGCA”, the “apparent Kd” value runs as follows: under setting [3], 367 nM; under setting [4], 37.1 nM.

As for “AGCACGUCAGGAUAUCUGAUGUCUAACUUCGGUUAGACAUCAGAGAAGGGACAUGAGGAUCACCCAUGUGCAAA”, the “apparent Kd” value under setting [1] worked out at 60.6 nM and the “apparent Kd” value under setting [2] stood at 77.9 nM.

For “AUGGGACAUGAGGAUCACCCAUGUCCGGUAUAUCGAGGAUAUGGGAUGCUCUUAAUGUAACCAGAAGGCGAUAAAA”, the “apparent Kd” value is, setting by setting: under setting [3], 16.6 nM; under setting [4], 18.9 nM.

With “GUACAUGAGGAUCACCCAUGUAAAUGGGUAAAUAUAGAACGUAGAAGGAUGUAUUUACACAUGACAUAGGAUAUACUAUAUAGU”, the “apparent Kd” value by setting is: under setting [1], 93.8 nM; under setting [2], 73.9 nM.

With “ACAGGCUUCGAGAAGGACAUGAGGAUCACCCAUGUGCGUGUGAAGCAGCCGUGAGGCUGCAUCAUGUAGGAUAUCGGAGUCUGC”, the “apparent Kd” value under setting [1] came out at 73 nM and the “apparent Kd” value under setting [2] was 557 nM.

As for “GUCGGAAACGACAAAAGUAUGGAUCCAGAAGGCAUGAAACAUGAGGAUCACCCAUGUCAAAGAUAUGAGGAUAUGGAUCCAUAC”, the “apparent Kd” value turned out to be 4.64 nM under setting [3] and 4.01 nM under setting [4].

As to “GGGUACAUCGGAGGAUAUCAUGUAAAUACAUGAGGAUCACCCAUGUCCAUGGAGACAUCGGAGAUUGAGAAGGCCGAUGUACCG”, the “apparent Kd” value was 171 nM under setting [3] and 203 nM under setting [4].

On to “CGCACUAAACAUGAGGAUCACCCAUGUAACUAAGAGCUAGUCAGAAGGCAUAAUUAGUGAAUUAAUGAGGAUAUGAAUAGUGCG”, for which the “apparent Kd” value is, setting by setting: under setting [3], 157 nM; under setting [4], 62.2 nM.

Consider “ACAUGAUACAAGAAGGAUGUAUUUGAUUUGAUCAUAGGAUAUUGUUAUAUUGUUUACUCUAAUAACAUGAGGAUCACCCAUGUA”, for which the “apparent Kd” value is, setting by setting: under setting [3], 7.04 nM; under setting [4], 6.95 nM.

“GCGUACAUAUCAGGAUAUCAUAUUAUUGUUUUACUCAGUGUAUACAUGAGGAUCACCCAUGUUCUUGAGAAGGGAUUACUACGC”: the “apparent Kd” value turned out to be 15.2 nM under setting [1] and 14.7 nM under setting [2].

“AAACAAGGAUCAGGAUAUGUGAAAGUAGACCGACAUGAGGAUCACCCAUGUACGACAAGACUCGUACAGAAGGGAUGCACAUGA”: the “apparent Kd” value reads like this: under setting [3], 73.3 nM; under setting [4], 165 nM.

As to “AAACAUGUCCGAGGAUAUCUGGAAACAUUUUCAAGAGAAGGCGGACAUGAGGAUCACCCAUGUCUCUCCUCAUCAAAUCCAAUU”, the “apparent Kd” value is, setting by setting: under setting [1], 8.37 nM; under setting [2], 51.1 nM.

Turning to “CCCGCGAUGUCAGGAUAUAGUCGGAGGUGCAGACUAGAAGGGACAUGAGGAUCACCCAUGUGCGUGAAAAUUUGAAACCCAGGU”, the “apparent Kd” value stood at 46.5 nM under setting [1] and 164 nM under setting [2].

For “CCCAUCGCAUGAGGAUAUGGUCAGCUUUGCUGACCAGAAGGCAUGUCAAUAGACAUGAGGAUCACCCAUGUAGUUAAGAUGGGA”, the “apparent Kd” value is 675 nM under setting [3] and 49.2 nM under setting [4].

For “UUGGACGUCGUAGGACAUGUAGGAUAUUCCUACAUGAGGAUCACCCAUGUUGACAUGGAAGAAGGACAGAAGGACGAUGUCCAU”, the “apparent Kd” value is, setting by setting: under setting [3], 723 nM; under setting [4], 46.9 nM.

For the sequence “GCUGACGAUGUAGGAUAUCAGUAUAAUAAAUACUGAGAAGGACAUGAGGAUCACCCAUGUAACUCACGUCAGCAGAGGAAACUC”, the “apparent Kd” value reads like this: under setting [1], 17.6 nM; under setting [2], 20.4 nM.

With “AAUAAACUCACAGGAUAUAGCAGAGGUCGCGCGAACUUACAGGCGACUAUGCUAGAAGGGUGACCACAUGAGGAUCACCCAUGU”, the “apparent Kd” value reads like this: under setting [3], 944 nM; under setting [4], 162 nM.

As for “ACUAAGGAGGUAGGAUAUUGUGUGGUGGCCGGGCUCCCACGGCGAGCGGCACAAGAAGGAUCCCUACAUGAGGAUCACCCAUGU”, the “apparent Kd” value is, setting by setting: under setting [3], 24 nM; under setting [4], 16.4 nM.

Take “UACGCACAGAAGUACUCCGGGUCCAGAAGGGACAUGAGGAUCACCCAUGUACCGUUGAUUGCUUGUCAGGAUAUGGACCCGGCC”: the “apparent Kd” value was found to be 6.82 nM under setting [1] and 26.3 nM under setting [2].

Take “GACGGUGAUGUAGGAUAUACGCUGGAAUACAGCGUAGAAGGACAUGAGGAUCACCCAUGUAAAGUGUCUCCAAAUAACACCGUC”: the “apparent Kd” value by setting is: under setting [1], 31.5 nM; under setting [2], 90.8 nM.

In the case of “GACGGAUGUAUAGGAUAUCGACUGGAAUACAGUCGAGAAGGAUACAUGAGGAUCACCCAUGUAACCGUCAAUAAUAAUAAUAAU”, the “apparent Kd” value is, setting by setting: under setting [1], 14 nM; under setting [2], 29.7 nM.

“GCGAUUUUGUAAGGAUAUACUCGAGUUUUAAGAGUAGAAGGUACUUACAUGAGGAUCACCCAUGUCUAACGAAAUACUAGUCGC”: the “apparent Kd” value was 10.5 nM under setting [3] and 8.44 nM under setting [4].

The apparent Kd is the concentration giving half-maximal binding under the conditions of the assay.
